Measured values taken from ChEMBL document CHEMBL1759839, “Synthesis, biopharmaceutical characterization, antimicrobial and antioxidant activities of 1-(4'-O-β-D-glucopyranosyloxy-2'-hydroxyphenyl)-3-aryl-propane-1,3-diones” (2011).
≈ marks a conversion by molar mass, not a printed value.

Legend:
Type in all cases: functional
Bacillus subtilis = assay: Antibacterial activity against Bacillus subtilis ATCC 6633 after 24 hrs; settings: ATCC 6633, 24 h
Method in brief: (§1)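 Twofold broth dilution MIC in Mueller-Hinton broth, pH 6.9, inoculum (1-2) × 10³ cells/mL. Compounds and ampicillin trihydrate were dissolved in DMSO at 20 mg/mL stock and serially diluted from 20 down to 0.005. […] Plates incubated at 36 °C with a humid chamber and read visually after 24 h. MIC was the lowest concentration with no visible turbidity.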

Pseudomonas aeruginosa = assay: Antibacterial activity against Pseudomonas aeruginosa ATCC 27853 after 24 hrs; settings: ATCC 27853, 24 h; method in brief: as §1
[1] = test system: Radical scavenging activity; assay: Antioxidant activity assessed as DPPH free radical scavenging activity after 20 mins by spectrophotometric analysis; parameters: concentration or dose not given beside the values
Method in brief: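 Reduction of methanolic DPPH radical, with absorbance recorded at 516 nm and run in triplicate. Percent scavenging was calculated from the initial and final absorbance of each solution.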

Candida albicans = assay: Antifungal activity against Candida albicans ATCC 10231 after 48 hrs; settings: ATCC 10231, 48 h
Method in brief: (§2)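 Yeasts grown on Sabouraud dextrose agar, then in Sabouraud liquid medium at 36 °C overnight. Inoculum diluted in MOPS-buffered RPMI-1640 with L-glutamine, pH 7, to 2.5 × 10³ cfu/mL final. Twofold dilutions were made from a 20 mg/mL DMSO stock, with fluconazole as reference and DMSO at most 12.5% final. Incubated at 36 °C, humid, and read visually at 48 h. MIC was the lowest concentration giving no visible turbidity.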

Staphylococcus aureus = assay: Antibacterial activity against Staphylococcus aureus ATCC 25923 after 24 hrs; settings: ATCC 25923, 24 h; method in brief: as §1
Escherichia coli [2] = assay: Antibacterial activity against Escherichia coli ATCC […] after 24 hrs; method in brief: as §1
Nakaseomyces glabratus = assay: Antifungal activity against Candida glabrata ATCC 36583 after 48 hrs; settings: ATCC 36583, 48 h; method in brief: as §2
Escherichia coli [3] = assay: Antibacterial activity against Escherichia coli ATCC […]; method in brief: as §1

Row | Structure (SMILES) | MIC (Bacillus subtilis) [µg/mL] | MIC (Pseudomonas aeruginosa) [µg/mL] | Activity [1] [%] | MIC (Candida albicans) [µg/mL] | MIC (Staphylococcus aureus) [µg/mL] | MIC (Escherichia coli [2]) [µg/mL] | MIC (Nakaseomyces glabratus) [µg/mL] | MIC (Escherichia coli [3]) [µg/mL]
1 | Cc1cccc(C(=O)CC(=O)c2ccc(O[C@@H]3O[C@H](CO)[C@@H](O)[C@H](O)[C@H]3O)cc2O)c1 | 2500 (≈ 5780 µM) | 10000 (≈ 23100 µM) | 79.5 | 2500 (≈ 5780 µM) | 20 (≈ 46.3 µM) | 5000 (≈ 11600 µM) | 10000 (≈ 23100 µM) | 
2 | COc1ccc(C(=O)CC(=O)c2ccc(O[C@@H]3O[C@H](CO)[C@@H](O)[C@H](O)[C@H]3O)cc2O)cc1 | 2500 (≈ 5580 µM) | 30 (≈ 66.9 µM) | 73.5 | 1250 (≈ 2790 µM) | 2500 (≈ 5580 µM) | 5000 (≈ 11200 µM) | 2500 (≈ 5580 µM) | 5000 (≈ 11200 µM)
3 | Cc1ccc(C(=O)CC(=O)c2ccc(O[C@@H]3O[C@H](CO)[C@@H](O)[C@H](O)[C@H]3O)cc2O)cc1 | 2500 (≈ 5780 µM) | 5000 (≈ 11600 µM) | 82 | 5000 (≈ 11600 µM) | 625 (≈ 1450 µM) | 5000 (≈ 11600 µM) | 5000 (≈ 11600 µM) | 
4 | O=C(CC(=O)c1ccc(O[C@@H]2O[C@H](CO)[C@@H](O)[C@H](O)[C@H]2O)cc1O)c1ccc(Cl)cc1 | 300 (≈ 662 µM) | 20 (≈ 44.2 µM) | 84.3 | 150 (≈ 331 µM) | 150 (≈ 331 µM) | 70 (≈ 155 µM) | 5000 (≈ 11000 µM) | 
5 | O=C(CC(=O)c1ccccc1Cl)c1ccc(O[C@@H]2O[C@H](CO)[C@@H](O)[C@H](O)[C@H]2O)cc1O | 1250 (≈ 2760 µM) | 20 (≈ 44.2 µM) | 89.1 | 5000 (≈ 11000 µM) | 150 (≈ 331 µM) | 20 (≈ 44.2 µM) | 5000 (≈ 11000 µM) | 
6 | OC(Cn1cncn1)(Cn1cncn1)c1ccc(F)cc1F [FLUCONAZOLE] |  |  |  | 10 (≈ 32.7 µM) |  |  | 10 (≈ 32.7 µM) | 
7 | O=C(CC(=O)c1ccc(O[C@@H]2O[C@H](CO)[C@@H](O)[C@H](O)[C@H]2O)cc1O)c1cccc(Cl)c1 | 625 (≈ 1380 µM) | 1250 (≈ 2760 µM) | 83.5 | 10000 (≈ 22100 µM) | 150 (≈ 331 µM) | 20 (≈ 44.2 µM) | 10000 (≈ 22100 µM) | 
8 | O=C1O[C@H]([C@@H](O)CO)C(O)=C1O |  |  | 98 |  |  |  |  | 
9 | O=C(CC(=O)c1ccc(O[C@@H]2O[C@H](CO)[C@@H](O)[C@H](O)[C@H]2O)cc1O)c1ccccc1 | 150 (≈ 359 µM) | 150 (≈ 359 µM) | 81.2 | 2500 (≈ 5980 µM) | 300 (≈ 717 µM) | 1250 (≈ 2990 µM) | 2500 (≈ 5980 µM) | 
10 | COc1cccc(C(=O)CC(=O)c2ccc(O[C@@H]3O[C@H](CO)[C@@H](O)[C@H](O)[C@H]3O)cc2O)c1 | 150 (≈ 335 µM) | 5000 (≈ 11200 µM) | 77.3 | 10000 (≈ 22300 µM) | 625 (≈ 1390 µM) | 2500 (≈ 5580 µM) | 5000 (≈ 11200 µM) | 
11 | CC1(C)S[C@@H]2[C@H](NC(=O)[C@H](N)c3ccccc3)C(=O)N2[C@H]1C(=O)O [AMPICILLIN] | 5 (≈ 14.3 µM) | 5 (≈ 14.3 µM) |  |  | 19 (≈ 54.4 µM) | 10 (≈ 28.6 µM) |  | 
